The source of these data is ChEMBL document CHEMBL1128172, “Structure-activity relationships of cyclic pentapeptide endothelin A receptor antagonists” (J Med Chem, 1995).

In brackets after ≈: the same amount, converted by molar mass. Where a SMILES comes first, the peptide text is derived from it. A value given as a limit tells only on which side of the number the result lay.

Data set [1] concerns the target T1, Endothelin-1 receptor (Homo sapiens, UniProt P25101).
T1 sequence (P25101 whole entry): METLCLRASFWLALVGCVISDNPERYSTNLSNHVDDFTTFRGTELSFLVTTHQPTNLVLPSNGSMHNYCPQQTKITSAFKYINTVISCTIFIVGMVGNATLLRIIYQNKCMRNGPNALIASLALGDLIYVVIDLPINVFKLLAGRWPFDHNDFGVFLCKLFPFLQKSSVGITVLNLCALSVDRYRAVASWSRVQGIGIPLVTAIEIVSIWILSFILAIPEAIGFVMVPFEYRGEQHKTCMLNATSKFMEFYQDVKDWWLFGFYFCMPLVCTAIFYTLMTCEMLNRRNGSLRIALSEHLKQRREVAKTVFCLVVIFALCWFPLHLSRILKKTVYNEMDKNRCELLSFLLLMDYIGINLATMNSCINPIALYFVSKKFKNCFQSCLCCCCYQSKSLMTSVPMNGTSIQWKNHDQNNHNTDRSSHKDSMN
In words: Inhibitory effect against Human Endothelin A receptor. An outline of the steps: (§1)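 Competition binding of 12 pM [125I]ET-1 to membranes from human neuroblastoma SK-N-MC cells (ETA) or Girardi heart cells (ETB), with increasing test compound, in 50 mM Tris/HCl pH 7.4 with protease inhibitors, 1 mM EDTA and 0.3% BSA. Incubated 4 h at 25 °C, filtered, washed, gamma-counted. Nonspecific binding defined with 0.2 μM ET-1. Values are the average of two independent experiments.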

The target of data set [2] is T2, Endothelin-1 receptor (Sus scrofa, UniProt Q29010).
T2 sequence (Q29010 whole entry): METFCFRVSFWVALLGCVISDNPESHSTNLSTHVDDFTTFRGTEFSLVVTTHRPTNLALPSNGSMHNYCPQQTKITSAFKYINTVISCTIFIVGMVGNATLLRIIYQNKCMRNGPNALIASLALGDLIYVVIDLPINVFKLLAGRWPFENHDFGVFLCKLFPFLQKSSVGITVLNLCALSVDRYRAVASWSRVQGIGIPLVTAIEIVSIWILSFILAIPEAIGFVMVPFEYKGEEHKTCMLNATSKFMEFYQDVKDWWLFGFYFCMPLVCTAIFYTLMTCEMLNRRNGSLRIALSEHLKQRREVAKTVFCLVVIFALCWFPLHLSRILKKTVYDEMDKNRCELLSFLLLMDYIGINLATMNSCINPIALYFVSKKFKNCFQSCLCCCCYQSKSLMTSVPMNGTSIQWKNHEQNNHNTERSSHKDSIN
In words: Inhibitory effect against porcine Endothelin A receptor. The method in brief: (§2)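 [125I]ET-1 displacement from porcine aortic smooth muscle membranes, which are rich in ETA receptors. The IC50 is taken at the high-affinity sites and averaged over more than three independent experiments. The protocol follows an earlier report.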

Data set [3] deals with T3, Endothelin receptor type B (Sus scrofa, UniProt P35463).
T3 sequence (P35463 whole entry): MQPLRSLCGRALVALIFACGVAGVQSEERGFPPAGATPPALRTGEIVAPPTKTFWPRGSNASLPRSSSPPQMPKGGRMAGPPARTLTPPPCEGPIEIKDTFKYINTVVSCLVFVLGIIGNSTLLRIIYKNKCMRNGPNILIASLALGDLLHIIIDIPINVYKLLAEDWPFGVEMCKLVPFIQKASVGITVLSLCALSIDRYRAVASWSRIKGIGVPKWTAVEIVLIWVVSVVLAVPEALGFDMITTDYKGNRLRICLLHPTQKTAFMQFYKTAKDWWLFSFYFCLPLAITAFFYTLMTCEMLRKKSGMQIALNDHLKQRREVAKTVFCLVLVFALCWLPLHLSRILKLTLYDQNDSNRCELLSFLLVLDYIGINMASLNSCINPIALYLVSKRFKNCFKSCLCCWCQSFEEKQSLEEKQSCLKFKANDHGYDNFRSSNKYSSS
In words: Inhibitory effect against porcine Endothelin B receptor.

Data set [4] can be described thus: Solubility in saline. The data set is classed as physicochemical. The following applies: for solubility: saline, read-out: S. The method in brief:
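Measured on the sodium salts, dissolved in saline.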

Data set [5] concerns the target T4, Endothelin receptor type B (Homo sapiens, UniProt P24530).
T4 sequence (P24530 whole entry): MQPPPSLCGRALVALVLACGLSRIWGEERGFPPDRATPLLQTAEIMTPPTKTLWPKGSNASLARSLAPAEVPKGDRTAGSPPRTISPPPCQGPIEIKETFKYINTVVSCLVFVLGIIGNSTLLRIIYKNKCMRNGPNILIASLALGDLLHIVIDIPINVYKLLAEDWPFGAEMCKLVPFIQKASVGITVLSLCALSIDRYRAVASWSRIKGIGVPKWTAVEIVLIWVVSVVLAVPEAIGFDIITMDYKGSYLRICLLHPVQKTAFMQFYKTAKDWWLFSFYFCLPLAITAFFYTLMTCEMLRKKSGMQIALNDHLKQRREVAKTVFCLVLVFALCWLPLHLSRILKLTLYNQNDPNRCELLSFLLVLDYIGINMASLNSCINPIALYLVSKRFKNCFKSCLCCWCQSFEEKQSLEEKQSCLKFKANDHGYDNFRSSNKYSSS
In words: Inhibitory effect against Human Endothelin B receptor.

Data set [6] deals with T2, Endothelin-1 receptor. In words: The compound was tested for binding inhibitory activity against Endothelin A receptor from porcine aortic smooth muscle membranes.
The target in data set [7] is T1, Endothelin-1 receptor. In words: Inhibitory effect against Human ET-A receptor. The method in brief:
as §1

The species entered for the next data set is Sus scrofa. In words: Anti vasoconstriction activity was evaluated in isolated porcine coronary arteries. The data set is classed as functional. The settings on record: read-out: pA2 (converted).
Data set [8] addresses T2, Endothelin-1 receptor. In words: Inhibitory effect against porcine ET-A receptor. An outline of the steps: as §2

With `CC[C@H](C)[C@H]1NC(=O)[C@H](C)NC(=O)[C@@H](CCC(=O)O)NC(=O)[C@@H](Cc2c[nH]c3ccccc23)NC(=O)[C@H](CC(C)C)NC1=O` (HELM PEPTIDE1{A.[CC[C@H](C)[C@@H](N[*:1])C(=O)[*:2]].L.[dW].[dE]}$PEPTIDE1,PEPTIDE1,1:R1-5:R2$$$V2.0), the IC50 is 0.59 µM against Endothelin-1 receptor [1], 1.4 µM against Endothelin-1 receptor [2], more than 100 µM in [3] and more than 100 µM in data set [5]. Moreover, in data set [4], the solubility turned out to be 0.21 mg/mL (≈ 0.343 mM). For the same compound, the IC50 max at Endothelin-1 receptor [6] was found to be 1.4 µM.

As for `CC(C)C[C@@H]1NC(=O)[C@@H](C2CCCC2)NC(=O)[C@@H]2CCCN2C(=O)[C@@H](CC(=O)O)NC(=O)[C@@H](Cc2c[nH]c3ccccc23)NC1=O` (single isomer, unassigned), the IC50 on Endothelin-1 receptor [7] worked out at 0.0034 µM; in data set [3], 4.8 µM; at Endothelin-1 receptor [8], 0.004 µM; in data set [5] it was 21 µM. Further, in the data set filed under Sus scrofa, the Kb is 0.0316 µM. Moreover, the solubility in data set [4] was more than 100 mg/mL. At Endothelin-1 receptor [6], this compound came in with an IC50 max of 0.004 µM.

The compound `CC(C)C[C@@H]1NC(=O)[C@@H](C)NC(=O)[C@@H]2CCCN2C(=O)[C@@H](CC(=O)O)NC(=O)[C@@H](Cc2c[nH]c3ccccc23)NC1=O` (single isomer, unassigned) gave an IC50 max at Endothelin-1 receptor [6] of 0.26 µM.

For `CC(C)C[C@@H]1NC(=O)[C@@H](C(C)C)NC(=O)[C@H](C)N(C)C(=O)[C@@H](CC(=O)O)NC(=O)[C@@H](Cc2c[nH]c3ccccc23)NC1=O` (single isomer, unassigned), at Endothelin-1 receptor [6], the IC50 max is 0.034 µM.

In the case of `CC(C)C[C@@H]1NC(=O)[C@@H](C(C)C)NC(=O)[C@H](Cc2c[nH]c3ccccc23)NC(=O)[C@@H](CC(=O)O)NC(=O)[C@@H](Cc2c[nH]c3ccccc23)NC1=O` (single isomer, unassigned), the IC50 max at Endothelin-1 receptor [6] stood at 0.15 µM.

Compound `CC(C)C[C@@H]1NC(=O)[C@@H](C(C)C)NC(=O)[C@@H]2CCCN2C(=O)[C@@H](CC(=O)O)NC(=O)[C@@H](Cc2c[nH]c3ccccc23)NC1=O` (single isomer, unassigned) yielded an IC50 on Endothelin-1 receptor [1] of 0.0083 µM. Moreover, in the data set filed under Sus scrofa, the Kb is 0.0398 µM. Also, the S in data set [4] (buffer) was more than 1000 mg/mL. The compound also came in with an IC50 max at Endothelin-1 receptor [6] of 0.022 µM.

For `CC(C)[C@H]1NC(=O)[C@H](C)NC(=O)[C@@H](CC(=O)O)NC(=O)[C@@H](Cc2c[nH]c3ccccc23)NC(=O)[C@@H]2CCCN2C1=O` (single isomer, unassigned), the IC50 max at Endothelin-1 receptor [6] was 8.5 µM.

Compound `CC(C)C[C@@H]1NC(=O)[C@@H](C(C)C)NC(=O)[C@@H]2CCCN2C(=O)[C@@H](CC(=O)O)NC(=O)[C@@H](Cc2cn(C(=O)OC(C)(C)C)c3ccccc23)NC1=O` (single isomer, unassigned) yielded an IC50 max on Endothelin-1 receptor [6] of 1.5 µM.

Consider `CC(C)C[C@@H]1NC(=O)[C@@H](C(C)C)NC(=O)[C@@H]2CCCN2C(=O)[C@@H](CS(=O)(=O)O)NC(=O)[C@@H](Cc2c[nH]c3ccccc23)NC1=O` (single isomer, unassigned), for which the IC50 against Endothelin-1 receptor [1] is 0.03 µM; on Endothelin-1 receptor [2], 0.021 µM; in data set [3] it was 30 µM; in data set [5], more than 100 µM. The Kb in the data set listed under Sus scrofa is 0.0398 µM. For the same compound, the solubility in [4] is more than 10 mg/mL. The same compound came in with an IC50 max at Endothelin-1 receptor [6] of 0.021 µM.

Consider `CC(C)C[C@@H]1NC(=O)[C@@H](C(C)C)NC(=O)[C@@H]2CSCN2C(=O)[C@@H](CC(=O)O)NC(=O)[C@@H](Cc2c[nH]c3ccccc23)NC1=O` (single isomer, unassigned), for which the IC50 max on Endothelin-1 receptor [6] was 0.02 µM.

`CC(C)C[C@@H]1NC(=O)[C@@H](C(C)C)NC(=O)[C@H](CS)NC(=O)[C@@H](CC(=O)O)NC(=O)[C@@H](Cc2c[nH]c3ccccc23)NC1=O` (single isomer, unassigned) showed an IC50 max at Endothelin-1 receptor [6] of 0.24 µM.

In turn, `CC(C)C[C@@H]1NC(=O)[C@@H](C(C)C)NC(=O)[C@@H]2CCCN2C(=O)[C@@H](CC(=O)O)NC(=O)[C@@H](Cc2c[nH]cn2)NC1=O` (single isomer, unassigned) gave an IC50 max at Endothelin-1 receptor [6] of more than 100 µM.

Consider `CC(C)[C@H]1NC(=O)[C@H](CC(=O)O)NC(=O)[C@@H](CC(=O)O)NC(=O)[C@@H](Cc2c[nH]c3ccccc23)NC(=O)[C@H](C)NC1=O` (single isomer, unassigned), for which the IC50 max on Endothelin-1 receptor [6] is 2.8 µM.

Compound `CC(C)C[C@@H]1NC(=O)[C@@H](C(C)C)NC(=O)[C@H](CS(=O)(=O)O)NC(=O)[C@@H](CC(=O)O)NC(=O)[C@@H](Cc2c[nH]c3ccccc23)NC1=O` (single isomer, unassigned) yielded an IC50 max at Endothelin-1 receptor [6] of 0.14 µM.

As for `CCCC[C@@H]1NC(=O)[C@@H](C(C)C)NC(=O)[C@@H]2CCCN2C(=O)[C@@H](CC(=O)O)NC(=O)[C@@H](Cc2c[nH]c3ccccc23)NC1=O` (single isomer, unassigned), on Endothelin-1 receptor [6], the IC50 max came to 0.062 µM.

In the case of `CC(C)C[C@@H]1NC(=O)[C@@H](c2cccs2)NC(=O)[C@@H]2CCCN2C(=O)[C@@H](CC(=O)O)NC(=O)[C@@H](Cc2c[nH]c3ccccc23)NC1=O` (single isomer, unassigned), the IC50 came out at 0.0012 µM on Endothelin-1 receptor [7], 19 µM in data set [3], 0.003 µM on Endothelin-1 receptor [8] and 55 µM in data set [5]. The Kb in the data set filed under Sus scrofa was 0.00794 µM. The solubility in [4] stood at 4 mg/mL (≈ 6.15 mM). Besides, the IC50 max at Endothelin-1 receptor [6] was found to be 0.003 µM.

`CC(C)C[C@@H]1NC(=O)[C@@H](C(C)C)NC(=O)[C@@H]2CCCN2C(=O)[C@@H](CC(=O)O)NC(=O)[C@@H](Cc2ccccc2)NC1=O` (single isomer, unassigned) registered an IC50 max on Endothelin-1 receptor [6] of more than 100 µM.

In the case of `CC(C)C[C@@H]1NC(=O)[C@@H](C(C)C)NC(=O)[C@H]([C@@H](C)O)NC(=O)[C@@H](CC(=O)O)NC(=O)[C@@H](Cc2c[nH]c3ccccc23)NC1=O` (stereo in doubt), the IC50 max at Endothelin-1 receptor [6] came to 0.27 µM.

For the compound `CC[C@H](C)[C@@H]1NC(=O)[C@@H](C(C)C)NC(=O)[C@@H]2CCCN2C(=O)[C@@H](CC(=O)O)NC(=O)[C@@H](Cc2c[nH]c3ccccc23)NC1=O` (stereo in doubt), on Endothelin-1 receptor [6], the IC50 max came out at 0.23 µM.
